Measured values from ChEMBL document CHEMBL1141610, “Design, synthesis, and studies of small molecule STAT3 inhibitors” (Bioorg Med Chem Lett, 2008).
The source made the active and inactive calls. The calls are words filed in the database; no cut-off is given here.

Columns and labels:
[1] = system: PC-3; assay: Antiproliferative activity against human PC3 cells after 72 hrs by MTS assay; type: functional, cell-based; conditions: PC-3, 72 h
Method in brief: (§1)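 Cells seeded at 2000 per well, exposed to varying compound concentrations for 72 h. Viability read by MTS assay. IC50 values are means of two separate experiments, each run in triplicate.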

[2] = system: MCF7; assay: Antiproliferative activity against human MCF7 cells after 72 hrs by MTS assay; type: functional, cell-based; conditions: MCF7, 72 h; method in brief: as §1
[3] = molecular target: Signal transducer and activator of transcription 3 (Homo sapiens) (UniProt P40763); assay: Inhibition of STAT3 binding to DNA
Chain of Signal transducer and activator of transcription 3 (Homo sapiens) (P40763 whole entry): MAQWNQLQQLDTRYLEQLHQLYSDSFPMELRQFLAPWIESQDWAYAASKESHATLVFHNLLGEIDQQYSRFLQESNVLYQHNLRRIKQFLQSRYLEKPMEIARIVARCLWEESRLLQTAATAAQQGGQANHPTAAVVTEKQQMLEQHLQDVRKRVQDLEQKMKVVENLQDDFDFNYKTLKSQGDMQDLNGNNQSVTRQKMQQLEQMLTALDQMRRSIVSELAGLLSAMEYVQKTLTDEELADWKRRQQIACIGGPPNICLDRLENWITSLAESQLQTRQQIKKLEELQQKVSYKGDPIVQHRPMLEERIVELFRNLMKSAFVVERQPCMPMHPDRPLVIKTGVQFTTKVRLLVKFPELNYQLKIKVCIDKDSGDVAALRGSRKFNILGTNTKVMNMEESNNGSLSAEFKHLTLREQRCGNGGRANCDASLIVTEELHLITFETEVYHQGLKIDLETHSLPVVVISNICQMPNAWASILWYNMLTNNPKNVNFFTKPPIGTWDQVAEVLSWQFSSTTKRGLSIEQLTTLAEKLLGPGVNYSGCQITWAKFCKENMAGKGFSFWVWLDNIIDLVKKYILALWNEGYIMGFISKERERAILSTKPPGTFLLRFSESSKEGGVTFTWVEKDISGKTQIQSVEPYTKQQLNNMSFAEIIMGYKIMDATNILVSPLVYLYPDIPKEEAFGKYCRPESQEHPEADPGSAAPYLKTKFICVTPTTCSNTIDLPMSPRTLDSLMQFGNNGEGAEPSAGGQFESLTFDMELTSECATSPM

[4] = system: DU-145; assay: Antiproliferative activity against human DU145 cells after 72 hrs by MTS assay; type: functional, cell-based; conditions: DU-145, 72 h; method in brief: as §1
[5] = system: LNCaP; assay: Antiproliferative activity against human LNCaP cells after 72 hrs by MTS assay; type: functional, cell-based; method in brief: as §1

Row | SMILES | IC50 [1] | IC50 [2] | Activity [3] | IC50 [4] | IC50 [5]
1 | C[C@@H]1CC(=O)c2c(ccc3c2C(=O)c2cccc(O)c2C3=O)C1 [OCHROMYCINONE] | 18.7 µM | 124 µM | Active | 12.2 µM | 
2 | COc1cccc2c1C(=O)c1c(C(C)=O)cccc1C2=O | > 100 µM |  |  | > 100 µM | > 100 µM

Continued, values first:

Row | IC50 [1] | IC50 [2] | Activity [3] | IC50 [4] | IC50 [5] | SMILES
3 | 32.4 µM |  |  | 31.5 µM | 31.5 µM | CC(=O)c1cccc2c1C(=O)c1c(O)cccc1C2=O
4 | 13.4 µM | 88.5 µM |  | 16.2 µM | 34.1 µM | CC(=O)c1cccc2c1C(=O)c1cccc(O)c1C2=O
5 | > 100 µM |  |  | > 100 µM | > 100 µM | COc1cccc2c1C(=O)c1cccc(C(C)=O)c1C2=O
